# Results from publication PMC9414273 (Clinical Cancer Research, 2021).
# Read-outs that look alike come from different tables or passages of the source.
# Tests used:
# [1] = tested on: patients with advanced cancer; assay: Safety and tolerability: treatment-emergent adverse events; format: in vivo, human
# Summary of the method: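 Patients aged 18 or over with ECOG 0–1 got oral test compound twice daily, 2w/2w or 3w/1w per 28-day cycle, in a 3+3 escalation. Each dose level had at least 3 DLT-evaluable patients. AEs graded by CTCAE v4.03, and investigators judged relation to treatment. AE frequency and percentage given per arm for all patients dosed.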
# [2] = Plasma pharmacokinetics of LY3200882; format: in vivo, human
# Summary of the method: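 Oral test compound twice daily on 2w/2w or 3w/1w schedules, 5–50 mg. Plasma measured by validated LC-MS/MS. Cmax, tmax, AUC, CL/F and V/F estimated noncompartmentally. Dose proportionality tested by a power model on log-transformed Cmax and AUC with dose as fixed effect. Steady state and accumulation inferred from t1/2.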
# [3] = tested on: patients with advanced or metastatic cancers; assay: Antitumor activity; format: in vivo, human; conditions: for median PFS: advanced cancers
# [4] = tested on: patients with grade 4 glioma; assay: Antitumor activity; format: in vivo, human
# Summary of the method: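 Patients with grade 4 glioma (IDH1/2-mutant or IDH wild-type) got oral test compound twice daily in 28-day cycles: dose escalation on 2w/2w or 3w/1w, expansion at 50 mg 2w/2w. RANO response by CT or MRI at baseline and days 22–28 of every other cycle until confirmed progression or withdrawal. CR/PR confirmed and reported as frequency. PFS and OS by Kaplan–Meier.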
# [5] = cited from earlier work; for NOAEL daily AUC threshold for cardiotoxicity: established preclinically in rats and dogs
# [6] = tested on: 4T1-luciferase–positive preclinical tumor models of triple-negative breast cancer; conditions: in vitro and in vivo; cited from earlier work
# T-cell proliferation = conditions: preclinical; cited from earlier work
# [7] = tested on: patients with pancreatic cancer; conditions: patients with treatment-naïve advanced pancreatic cancer; cited from earlier work
# [8] = Any grade, Japanese cohort (N = 9)
# [9] = Any grade, grade 4 glioma expansion, RP2D 2w/2w (N = 40)
# [10] = Any grade, schedule A 2w/2w escalation (N = 30)
# [11] = Any grade, schedule B 3w/1w escalation (N = 32)
# [12] = Grade ≥3, Japanese cohort (N = 9)
# [13] = Grade ≥3, grade 4 glioma expansion, RP2D 2w/2w (N = 40)
# [14] = Grade ≥3, schedule A 2w/2w escalation (N = 30)
# [15] = Grade ≥3, schedule B 3w/1w escalation (N = 32)
# [16] = of a total of 139 patients, LY3200882-based therapies
# [17] = schedule A 2w/2w escalation (N = 30)
# [18] = schedule B 3w/1w escalation (N = 32)
# [19] = grade 4 glioma expansion, RP2D 2w/2w (N = 40)
# [20] = single patient, IDH WT grade 4 glioma, monotherapy 50 mg twice a day 2w/2w
compound,measurement,setting,value
CC(C)(O)c1cc(Nc2cc(Oc3cn(C4CC4)nc3C3CCOCC3)ccn2)ccn1 [LY3200882],Dose-limiting toxicities,[1]; 2w/2w and 3w/1w schedules,not observed
same,Recommended phase II dose (RP2D),[1]; 2w/2w schedule,50 mg twice a day
same,Recommended phase II dose (RP2D),[1]; 3w/1w schedule,35 mg twice a day
same,ALT increased (study treatment-related AE),[1]; [8],1 (11) n (%)
same,Anemia (study treatment-related AE),[1]; [8],1 (11) n (%)
same,Fatigue (study treatment-related AE),[1]; [8],0 (0) n (%)
same,Nausea (study treatment-related AE),[1]; [8],1 (11) n (%)
same,Subjects with ≥1 TEAE related to study treatment,[1]; [8],3 (33) n (%)
same,ALT increased (study treatment-related AE),[1]; [9],0 (0) n (%)
same,Anemia (study treatment-related AE),[1]; [9],0 (0) n (%)
same,Fatigue (study treatment-related AE),[1]; [9],4 (10) n (%)
same,Nausea (study treatment-related AE),[1]; [9],0 (0) n (%)
same,Subjects with ≥1 TEAE related to study treatment,[1]; [9],10 (25) n (%)
same,ALT increased (study treatment-related AE),[1]; [10],0 (0) n (%)
same,Anemia (study treatment-related AE),[1]; [10],1 (3) n (%)
same,Fatigue (study treatment-related AE),[1]; [10],0 (0) n (%)
same,Nausea (study treatment-related AE),[1]; [10],1 (3) n (%)
same,Subjects with ≥1 TEAE related to study treatment,[1]; [10],10 (33) n (%)
same,ALT increased (study treatment-related AE),[1]; [11],2 (6) n (%)
same,Anemia (study treatment-related AE),[1]; [11],1 (3) n (%)
same,Fatigue (study treatment-related AE),[1]; [11],1 (3) n (%)
same,Nausea (study treatment-related AE),[1]; [11],1 (3) n (%)
same,Subjects with ≥1 TEAE related to study treatment,[1]; [11],10 (31) n (%)
same,ALT increased (study treatment-related AE),[1]; [12],0 (0) n (%)
same,Anemia (study treatment-related AE),[1]; [12],0 (0) n (%)
same,Fatigue (study treatment-related AE),[1]; [12],0 (0) n (%)
same,Nausea (study treatment-related AE),[1]; [12],0 (0) n (%)
same,Subjects with ≥1 TEAE related to study treatment,[1]; [12],0 (0) n (%)
same,ALT increased (study treatment-related AE),[1]; [13],0 (0) n (%)
same,Anemia (study treatment-related AE),[1]; [13],0 (0) n (%)
same,Fatigue (study treatment-related AE),[1]; [13],0 (0) n (%)
same,Nausea (study treatment-related AE),[1]; [13],0 (0) n (%)
same,Subjects with ≥1 TEAE related to study treatment,[1]; [13],0 (0) n (%)
same,ALT increased (study treatment-related AE),[1]; [14],0 (0) n (%)
same,Anemia (study treatment-related AE),[1]; [14],0 (0) n (%)
same,Fatigue (study treatment-related AE),[1]; [14],0 (0) n (%)
same,Nausea (study treatment-related AE),[1]; [14],0 (0) n (%)
same,Subjects with ≥1 TEAE related to study treatment,[1]; [14],0 (0) n (%)
same,ALT increased (study treatment-related AE),[1]; [15],0 (0) n (%)
same,Anemia (study treatment-related AE),[1]; [15],0 (0) n (%)
same,Fatigue (study treatment-related AE),[1]; [15],0 (0) n (%)
same,Nausea (study treatment-related AE),[1]; [15],0 (0) n (%)
same,Subjects with ≥1 TEAE related to study treatment,[1]; [15],0 (0) n (%)
same,Cardiovascular AEs,[1]; LY3200882 as monotherapy,no cardiovascular AEs were observed
same,Deaths related to study treatment,[1]; overall,none
same,Patients with SAEs related to study drug,"[1]; overall, 3 patients, only in combination expansion arms",2.2%
same,Patients with at least 1 serious AE (SAE),"[1]; overall, 24 patients",17.3%
same,Deaths reported in the study,"[1]; overall, 63 deaths",45.3%
same,Patients with TEAEs that were study-treatment (LY3200882) related,"[1]; overall, all arms, 55 patients",39.6%
same,Patients who experienced ≥1 TEAE,"[1]; overall, all arms, 130 of 139 treated patients",93.5%
same,PK profile linearity,[2]; 5- to 50-mg dose range,linear with dose and time
same,Doses after which steady state would be achieved,[2]; based on the short t1/2,2 doses
same,Time at which peak concentration was reached after administration,"[2]; oral, patients",2 h
same,mean CL/F,"[2]; oral, patients",57.3 L/h
same,mean V/F,"[2]; oral, patients",559 L
same,Accumulation ratio,"[2]; steady state, twice a day, based on the short t1/2",1.4 fold
same,Effect on its own metabolism,[2]; suggested by PK constant over time,neither an inhibitor nor an inducer of its own metabolism
same,median OS,"[3]; 35 mg twice a day 3w/1w (8 patients), 95% CI 2.6–NE",4.0 months
same,median OS,"[3]; 50 mg twice a day 2w/2w (17 patients), 95% CI 1.2–11.4",6.1 months
same,Best overall response: CR,[3]; Japanese cohort (N = 9),0 (0) n (%)
same,Best overall response: Nonevaluable,[3]; Japanese cohort (N = 9),1 (11) n (%)
same,Best overall response: PR,[3]; Japanese cohort (N = 9),0 (0) n (%)
same,Best overall response: Progressive disease,[3]; Japanese cohort (N = 9),8 (89) n (%)
same,Best overall response: SD,[3]; Japanese cohort (N = 9),0 (0) n (%)
same,DCR (CR/PR/SD),[3]; Japanese cohort (N = 9),0 (0) n (%)
same,ORR (CR/PR),[3]; Japanese cohort (N = 9),0 (0) n (%)
same,median PFS,"[3]; 35 mg twice a day 3w/1w (n = 8), 95% CI 0.8–2.6",1.7 months
same,median PFS,"[3]; 50 mg twice a day 2w/2w (n = 17), 95% CI 0.9–2.0",1.8 months
same,Patients who achieved radiologic CR/PR,[3]; [16],11 patients
same,Patients who had SD,[3]; [16],28 patients
same,DCR,[3]; overall study population,28.1%
same,Best overall response: CR,[3]; [17],0 (0) n (%)
same,Best overall response: Nonevaluable,[3]; [17],8 (27) n (%)
same,Best overall response: PR,[3]; [17],1 (3) n (%)
same,Best overall response: Progressive disease,[3]; [17],15 (50) n (%)
same,Best overall response: SD,[3]; [17],6 (20) n (%)
same,DCR (CR/PR/SD),[3]; [17],7 (23) n (%)
same,ORR (CR/PR),[3]; [17],1 (3) n (%)
same,Best overall response: CR,[3]; [18],0 (0) n (%)
same,Best overall response: Nonevaluable,[3]; [18],4 (13) n (%)
same,Best overall response: PR,[3]; [18],1 (3) n (%)
same,Best overall response: Progressive disease,[3]; [18],20 (63) n (%)
same,Best overall response: SD,[3]; [18],7 (22) n (%)
same,DCR (CR/PR/SD),[3]; [18],8 (25) n (%)
same,ORR (CR/PR),[3]; [18],1 (3) n (%)
same,Duration of response (RANO PR),"[4]; dose escalation, 1 patient IDH 1–mutant grade 4 glioma, 3w/1w schedule",3.9 months
same,Duration of response (RANO PR),"[4]; dose escalation, 1 patient IDH WT grade 4 glioma, 2w/2w schedule",19 months
same,Duration of response (RANO PR),"[4]; dose-expansion arm, 1 patient IDH WT grade 4 glioma, 50 mg twice a day 2w/2w",5.6 months
same,median OS,"[4]; dose-expansion arm, 15 patients with recurrent IDH mutant grade 4 glioma, 95% CI 7.3–NE",10.6 months
same,median OS,"[4]; dose-expansion arm, 25 patients with IDH WT grade 4 glioma, 95% CI 4.6–9.7",8.2 months
same,median PFS,"[4]; dose-expansion arm, IDH mutant, 95% CI 1.3–1.8",1.7 months
same,Best overall response: CR,[4]; [19],0 (0) n (%)
same,Best overall response: Nonevaluable,[4]; [19],7 (18) n (%)
same,Best overall response: PR,[4]; [19],1 (3) n (%)
same,Best overall response: Progressive disease,[4]; [19],26 (65) n (%)
same,Best overall response: SD,[4]; [19],6 (15) n (%)
same,DCR (CR/PR/SD),[4]; [19],7 (18) n (%)
same,ORR (CR/PR),[4]; [19],1 (3) n (%)
same,Time remained on trial,[4]; [20],30.4 months
same,Tumor reduction by RANO assessment,[4]; [20],94%
same,NOAEL daily AUC threshold for cardiotoxicity,[5]; 2w/2w schedule,3.4 mg X h/L
same,NOAEL daily AUC threshold for cardiotoxicity,[5]; 3w/1w schedule,1.56 mg X h/L
same,NOAEL for cardiotoxicity (AUC),[5]; nonclinical toxicology studies,3.4 mg X hours/L
same,Effect on tumors in 4T1 models,[6],durable tumor regression
same,Immunomodulatory effects,T-cell proliferation,induction of T-cell proliferation
FOLFIRINOX,ORR,[7],31.6%
